Published values gathered from unrelated publications.
Target: Cyclin-dependent kinase 9 (CDK9, Homo sapiens, UniProt P50750)

| Structure (SMILES) | effect on | method | tested at | remaining binding [%] |
| --- | --- | --- | --- | --- |
| Nc1ncc2c(n1)-c1c([nH]c3ccc(C#CC4CC4)cc13)CCCC2 | binding | competition with immobilised ligand | 1 µM | 91 |
| CN(CCCC(F)(F)F)c1nccc(-c2cnn3ncccc23)n1 | binding | – | 1 µM | 100 |
| c1cncc(-c2cccc(Nc3nccc(NC4CCCCC4)n3)c2)c1 | binding | competition with immobilised ligand | 10 µM | 63 |
| CC(C)(C)c1ccc(-c2nc(CBr)nn2-c2cccc(O)c2)cc1 | cell-free assay | competition with immobilised ligand | 10 µM | 91 |
| CN(C)c1nccc(-c2cnn3ncccc23)n1 | binding | – | 1 µM | 100 |
| CNC(=O)[C@@H]1CC[C@@H](n2c(-c3ccc4cnccc4c3)nc3ccc(C(=O)NCc4cccc(C(N)=O)c4)cc32)C1 | binding | competition with immobilised ligand | 1 µM | 100 |
| CN(C)c1ncc(F)c(-c2cnn3ncccc23)n1 | binding | – | 1 µM | 100 |
| FC(F)(F)Oc1cccc(-c2cnc3ccc(-c4ccncc4)nn23)c1 | cell-free assay | competition with immobilised ligand | 5 µM | 89 |
| CCC(=O)N[C@H]1CC[C@@H](C(=O)N(C)c2ccc(-c3nc4ccccc4o3)cc2)C1 | cell-free assay | competition with immobilised ligand | 1 µM | 95 |
| CN(C)c1nccc(-c2cnc3ncccn23)n1 | binding | – | 1 µM | 100 |
| Cc1c(C(=O)O)cc(-c2ccc(C3CCNCC3)cc2)c2ccc(-c3ccc(C(F)(F)F)cc3)cc12 | binding | competition with immobilised ligand | 1 µM | 100 |
| O=C(NCCCN1CCOCC1)c1ccc(Nc2nccc(-c3cc4ccccc4s3)n2)cc1 | binding | competition with immobilised ligand | 1 µM | 52 |
| NS(=O)(=O)c1cc(NC(=O)C2(c3ccccc3Cl)CC2)ccc1Oc1cccc(Cl)c1 | cell-free assay | competition with immobilised ligand | 1 µM | 78 |
| COc1ccnn2ncc(-c3ccnc(N(C)C)n3)c12 | binding | – | 1 µM | 100 |
| O=C(c1ccc(Nc2ncc(Cl)c(-c3cc4ccccc4s3)n2)cc1)N1CCC(N2CCCC2)CC1 | binding | competition with immobilised ligand | 1 µM | 82 |
| CN(c1ccnc(CNc2nc(Nc3ccc4c(c3)CC(=O)N4)ncc2C(F)(F)F)n1)S(C)(=O)=O | cell-free assay | competition with immobilised ligand | 1 µM | 84 |
| O=C(NCC1CCOCC1)c1n[nH]cc1NC(=O)c1c(F)cccc1F | binding | competition with immobilised ligand | 1 µM | 83 |
| COc1cnc(Nc2cccc(S(N)(=O)=O)c2)nc1N1CCN(c2ccccc2)C(=O)C1 | binding | competition with immobilised ligand | 1 µM | 100 |
| COc1ccc2c(c1)O[C@@H](c1ccc(OC)c(OC)c1)C[C@H]2NC(=O)C1(c2ccc3c(c2)OC(F)(F)O3)CC1 | cell-free assay | competition with immobilised ligand | 1 µM | 89 |
| O=C(c1ccc(Nc2nccc(-c3cc4ccccc4s3)n2)cc1)N1CCC(N2CCCC2)CC1 | binding | competition with immobilised ligand | 1 µM | 85 |
| CCOCCn1cc(C(=O)Nc2ccc(-n3nc(-c4cccnc4)cc3C(F)(F)F)cn2)ccc1=O | cell-free assay | competition with immobilised ligand | 1 µM | 97 |
| N[C@@H]1CCN(c2nccc(-c3cnn4ncccc34)n2)C1 | binding | – | 1 µM | 100 |
| Nc1cnc(N2CCc3cc(S(=O)(=O)Nc4c(F)cc(Cl)cc4F)cc(N4CCCC4=O)c32)nc1 | cell-free assay | competition with immobilised ligand | 1 µM | 100 |
| C[C@@H]1CN(c2ccc3ncc(-c4ccc5[nH]nc(C6CC6)c5c4)n3n2)C[C@H](C)O1 | binding | competition with immobilised ligand | 0.5 µM | 78 |
